ChEMBL document CHEMBL3352753, “Novel strategy to boost oral anticoagulant activity of blood coagulation enzyme inhibitors based on biotransformation into hydrophilic conjugates” (Bioorg Med Chem, 2014)
The source made the active and inactive calls. The rule behind the calls is not given here.

How the values were obtained:
Plasma [1] = experiment: Anticoagulant activity in cynomolgus monkey plasma assessed as concentration required to double prothrombin time by coagulometry; assay type: functional, Macaca fascicularis
Summary of the method: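 Citrated cynomolgus monkey blood spun at 3000 rpm for 10 min to give platelet-poor plasma, stored at −40 °C. Prothrombin time measured by coagulometer at 37 °C with thromboplastin, compared against a distilled water control. CT2 (concentration doubling clotting time) estimated from each individual concentration–response curve. Mean of three separate determinations.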

Coagulation factor X = Coagulation factor X (Homo sapiens, UniProt P00742); experiment: Inhibition of purified factor 10a (unknown origin) using chromogenic substrate S-2222 by spectrophotometry
Sequence of Coagulation factor X (P00742 41-179 limits assumed): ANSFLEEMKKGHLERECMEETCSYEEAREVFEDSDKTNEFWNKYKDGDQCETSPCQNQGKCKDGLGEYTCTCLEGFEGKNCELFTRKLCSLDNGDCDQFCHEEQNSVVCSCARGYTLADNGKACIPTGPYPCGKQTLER
Sequence of Coagulation factor X (P00742 235-488 limits assumed): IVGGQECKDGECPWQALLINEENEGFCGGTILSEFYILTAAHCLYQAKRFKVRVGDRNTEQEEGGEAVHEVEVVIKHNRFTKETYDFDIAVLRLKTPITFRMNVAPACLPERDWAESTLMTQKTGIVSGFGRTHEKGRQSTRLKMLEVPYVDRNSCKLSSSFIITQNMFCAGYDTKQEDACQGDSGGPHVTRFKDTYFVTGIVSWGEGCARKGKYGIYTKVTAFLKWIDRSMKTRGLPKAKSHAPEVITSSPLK
Summary of the method: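 Chromogenic assay with S-2222 substrate in 0.05 M Tris-HCl pH 8.4 or 0.15 M NaCl. Reaction started by adding enzyme, and A405 read continuously at 37 °C. IC50 taken from a plot of logit residual activity against log inhibitor concentration. Mean of three separate determinations.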

[2] = Permeability of the compound at pH 6.5 after 2 hrs by PAMPA; assay type: ADME; conditions: read-out: permeability
Summary of the method: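 PAMPA in a filter-plate sandwich. Sample was 50 µM final, in buffer with 10% DMSO, filtered before use. Donor was pH 6.5 and acceptor pH 7.4. Plates incubated 2 h at 25 °C in humid air. Donor and acceptor contents quantified by UV spectrum (270–400 nm) against reference standards. n = 2.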

[3] = Lipophilicity, logD of the compound; assay type: physicochemical; conditions: octanol/water
Cynomolgus monkey [4] = experiment: Ex vivo anticoagulant activity in cynomolgus monkey plasma at 1 mg/kg, iv as single bolus dose measured after 5 mins post dose; assay type: functional, organism-based; design: dose 1 mg/kg; conditions: Macaca fascicularis
Summary of the method: (§1)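 Cynomolgus monkeys (n = 3) received a single intravenous bolus. Citrated blood was taken 5 min later and platelet-poor plasma prepared by centrifugation. PT expressed relative to normal cynomolgus monkey plasma, as mean + SD.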

Cynomolgus monkey [5] = experiment: Ex vivo anticoagulant activity in cynomolgus monkey plasma at 1 to 10 mg/kg, po as single bolus dose measured after 5 mins post dose; assay type: functional, organism-based; conditions: Macaca fascicularis
Trypsin = Trypsin (Homo sapiens, UniProt P07477+P07478+P35030); experiment: Inhibition of purified trypsin (unknown origin) using chromogenic substrate S-2222 by spectrophotometry; assay type: protein assay
Summary of the method: (§2)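 Chromogenic amidolysis started by adding enzyme, with A405 monitored continuously at 37 °C. Thrombin was 0.20 U/mL final with S-2238. Trypsin was 1.0 U/mL final with S-2222. Hydrolysis rate recorded as mOD/min.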

Cynomolgus monkey [6] = experiment: Ex vivo anticoagulant activity in cynomolgus monkey plasma at 1 mg/kg, po as single bolus dose measured after 5 mins post dose; assay type: functional, organism-based; design: dose 1 mg/kg; conditions: Macaca fascicularis
Prothrombin = Prothrombin (Homo sapiens, UniProt P00734); experiment: Inhibition of purified thrombin (unknown origin) using chromogenic substrate S-2238 by spectrophotometry; summary of the method: as §2
Plasma [7] = experiment: Drug metabolism in cynomolgus monkey plasma assessed as formation of glucuronide metabolite at 10 mg/kg, po as single bolus dose measured after 1 to 24 hrs post dose; assay type: ADME, organism-based, Macaca fascicularis; design: dose 10 mg/kg, route oral; conditions: in vivo
Summary of the method: (§3)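 Male cynomolgus monkeys (4.0–4.5 kg, n = 3), fasted, given 10 mg/kg orally as a suspension in 0.5% methylcellulose. Blood sampled at 1, 2, 4, 6, 8, 12 and 24 h and spun to plasma. Samples underwent solid-phase extraction, were dried, reconstituted in mobile phase and measured by LC–MS/MS for parent and glucuronide, with an internal standard. Dose and concentrations expressed as free form. LOQ 10 ng/mL.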

Plasma [8] = experiment: Drug level in cynomolgus monkey plasma treated with 4'-Bromo-2'-[(5-chloro-2-pyridyl)carbamoyl]-6'-hydroxyl-1-isopropylpiperidine-4-carboxanilide hydrochloride at 10 mg/kg, po as single bolus dose measured after 1 to 24 hrs post dose; assay type: ADME, organism-based, Macaca fascicularis; design: dose 10 mg/kg, route oral; conditions: in vivo; summary of the method: as §3
Cynomolgus monkey [9] = experiment: Ex vivo anticoagulant activity in cynomolgus monkey plasma at 0.1 mg/kg, iv as single bolus dose measured after 5 mins post dose; assay type: functional, organism-based; design: dose 0.1 mg/kg; conditions: Macaca fascicularis; summary of the method: as §1

`CC(C)N1CCC(C(=O)Nc2ccc(Cl)cc2C(=O)Nc2ccc(Cl)cn2)CC1` showed a 2PT (Plasma [1]) of 0.22 µM, an IC50 (Coagulation factor X) of 5.8 nM and a Papp at 2 h [2] greater than 30 ×10⁻⁶ cm/s. For the same compound, the logD [3] was 1.8, the Activity (Cynomolgus monkey [4]) was “Active” and the Activity (Cynomolgus monkey [5]) was “Active”.
With `CC(C)N1CCC(C(=O)Nc2c(O)cc(Br)cc2C(=O)Nc2ccc(Cl)cn2)CC1` the 2PT (Plasma [1]) was 0.31 µM, the IC50 (Trypsin) was greater than 100000 nM and the Activity (Cynomolgus monkey [6]) was “Active”. The IC50 (Coagulation factor X) was 4 nM, the Papp at 2 h [2] was greater than 30 ×10⁻⁶ cm/s and the IC50 (Prothrombin) was greater than 100000 nM. The Drug metabolism (Plasma [7]) was “metabolite_detected”.
With `CC(C)N1CCC(C(=O)Nc2c(O)cc(Cl)cc2C(=O)Nc2ccc(Cl)cn2)CC1` the IC50 (Coagulation factor X) was 8.2 nM.
In the case of `CC(C)N1CCC(C(=O)Nc2c(O[C@@H]3O[C@H](C(=O)O)[C@@H](O)[C@H](O)[C@H]3O)cc(Br)cc2C(=O)Nc2ccc(Cl)cn2)CC1`, the Drug metabolism (Plasma [8]) is reported as “metabolite_detected”, the 2PT (Plasma [1]) is reported as 0.28 µM and the IC50 (Trypsin) is reported as greater than 100000 nM. For the same compound, the Activity (Cynomolgus monkey [9]) was “Active”, the IC50 (Coagulation factor X) was 4.9 nM and the logD [3] was -1.1. It also gave an IC50 (Prothrombin) greater than 100000 nM.
With `CC(C)N1CCC(C(=O)Nc2c(O[C@@H]3O[C@H](C(=O)O)[C@@H](O)[C@H](O)[C@H]3O)cc(Cl)cc2C(=O)Nc2ccc(Cl)cn2)CC1` the IC50 (Coagulation factor X) was 15 nM.
